Screening results deposited in PubChem by Johns Hopkins Ion Channel Center.
The list is not random: actives were taken first. Their share in the collection is about 3.7%.
KCNQ1 block – blocks the human KCNQ1 potassium channel; CHO-K1 KCNQ1, FluxOR thallium flux fluorescence; stronger effect = higher value; B-score at 10 µM; hit rate 1.3% among 310,000; AID 2642;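 active = compounds whose thallium flux B-score, printed positive for inhibition, exceeds three library SD while starting fluorescence stays within three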;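 also: channel opened by potassium depolarization with thallium stimulus after 20 min compound exposure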
KCNK9 block – inhibitors of human KCNK9 two-pore domain potassium channel | B-score at 10 µM | AID 488922 | hit rate 1.2% among 310,000 | HEK293 KCNK9, FluxOR thallium flux fluorescence; stronger effect = lower value;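 active = ratio B-score over 3 SD below the library mean, with starting fluorescence within 5 SD of its mean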;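 also: negative B-score means less thallium flux so channel inhibition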
Kir21 inh – blocks the mouse Kir2.1 inward-rectifier potassium channel. P35561. AID 1672. B-score at 10 µM. hit rate 0.85% among 310,000. HEK293-Kir2.1, FluxOR thallium flux fluorescence; stronger effect = lower value;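 active = fluorescence ratio B-score at or below minus 3 SD of library scores, with starting-brightness B-score within 2 SD, cut at about -4.2 in these data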;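 also: channel flux triggered by added potassium and thallium sulfate stimulus; B-score of peak minus minimum fluorescence over baseline after thallium stimulus; more negative B-score means stronger Kir2.1 block with less thallium influx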
KCNQ1 pot – potentiators or activators of human KCNQ1 potassium channel; CHO-K1 KCNQ1, thallium flux FluxOR fluorescence; stronger effect = higher value; B-score at 10 µM; hit rate 0.35% among 310,000; AID 2648;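 active = fluorescence ratio B-score, a plate-corrected score, at least three library SD, with initial intensity B-score within 5 SD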
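Assay system: CHO-K1 cells stably expressing KCNQ1. Medium: assay buffer for compound exposure, DMSO matched across wells. Timing: 37 °C overnight plating, 90-min dark dye load, 20-min compound pretreatment. Signal: kinetic FluxOR fluorescence, 10 s baseline plus 110 s post-stimulus.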
KCNK3 block – human KCNK3 channel inhibition, primary screen. O14649. AID 602410. CHO-KCNK3 thallium flux, FluxOR fluorescence; stronger effect = lower value. hit rate 0.84% among 340,000. B-score at 10 µM;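 active = B-score under library mean minus 4 SD, starting fluorescence ratio at most library mean plus 5 SD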;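 also: more negative B-score means stronger inhibition of thallium flux through KCNK3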
Target sequence (O14649 whole entry, looked up): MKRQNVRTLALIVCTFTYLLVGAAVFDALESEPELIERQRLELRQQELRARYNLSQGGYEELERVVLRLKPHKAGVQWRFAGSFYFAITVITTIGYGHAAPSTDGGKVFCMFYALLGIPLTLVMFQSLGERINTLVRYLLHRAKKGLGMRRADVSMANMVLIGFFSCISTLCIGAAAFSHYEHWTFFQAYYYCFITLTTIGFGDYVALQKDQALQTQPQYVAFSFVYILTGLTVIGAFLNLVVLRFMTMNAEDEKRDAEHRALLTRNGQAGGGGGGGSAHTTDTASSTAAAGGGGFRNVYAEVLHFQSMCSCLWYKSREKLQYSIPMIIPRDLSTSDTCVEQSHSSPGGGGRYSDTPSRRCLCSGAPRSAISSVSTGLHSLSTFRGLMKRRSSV
hERG rescue – compounds protecting human hERG from proarrhythmic drug block | Q12809 | CHO-hERG, FluxOR thallium flux, dofetilide IC70 present | activation (rescue from dofetilide block), less the hit threshold, % at 10 µM | hit rate 0.51% among 310,000 | AID 1511;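 active = activation above the mean of controls blocked by dofetilide plus 5 SD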;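 also: thallium influx through hERG after potassium depolarization seen as dye fluorescence rise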
KCNK9 inh conf – human KCNK9 inhibitor confirmation. shares compounds with KCNK9 block. inhibition, % at 10 µM. HEK293 KCNK9 cells, FluxOR thallium flux fluorescence. hit rate 43% among 4,900;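 active = thallium signal inhibited by more than 5 SD of the compound-free buffer control wells, on both duplicate plates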
Kir21 sel – mouse Kir2.1 off-target activity of KCNK9 modulators; shares compounds with KCNK9 block; AID 492993; inhibition, % at 10 µM; hit rate 4% among 4,900; Kir2.1 cells, FluxOR thallium flux fluorescence;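 active = thallium signal drop more than 5 SD beyond the mean of the no-compound control wells, seen in both duplicate plates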;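 also: signal is fluorescence rise after thallium addition divided by baseline fluorescence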
KCNK9 uninduced – second check of KCNK9 modulator effects in non-induced HEK293 cells; shares compounds with KCNK9 block; FluxOR thallium flux; inhibition, % at 10 µM; hit rate 40% among 4,900; AID 492997;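 active = thallium signal drop beyond 5 SD of the untreated control mean, on both duplicate plates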
Of the large screens only hits and unclear results are named; the others gave an inactive call (follow-up assays come after a bar, where shown).

N#Cc1ccc(-c2ccccc2)nc1SCC(=O)c1cccc(Cl)c1	KCNK9 block -8.67 | KCNK9 inh conf 34.5% | Kir21 sel inactive | KCNK9 uninduced 46.0%
COc1ccc(Cl)cc1NC(=O)CN(C)C(=O)Cc1ccsc1	none
CC1CCc2c(sc3nc(CN4CCN(S(=O)(=O)c5ccccc5[N+](=O)[O-])CC4)[nH]c(=O)c23)C1 (configuration not stated)	none
Cc1ccc(C(=O)OCC(=O)Nc2ccccc2)cc1S(=O)(=O)N1CCCCC1	none (no result: KCNQ1 block, KCNK9 block, Kir21 inh, KCNQ1 pot, hERG rescue)
Cc1noc(C)c1C(=O)OC(C)C(=O)N(C)c1ccccc1 (configuration not stated)	none (no result: KCNQ1 block, KCNK9 block, Kir21 inh, KCNQ1 pot, hERG rescue)
CC/C(C)=N/NS(=O)(=O)c1ccc(C)c([N+](=O)[O-])c1	none
CCC(C)[C@@H](CN)NCC1(c2ccccc2)CC1 (some centres not stated)	none (no result: KCNQ1 block, KCNK9 block, Kir21 inh, KCNQ1 pot, hERG rescue)
CCOc1cc(/C=C2\CCCc3c2nc2ccccc2c3C(=O)O)ccc1OC	none
CC(=O)Nc1sc(C)c(C)c1C(=O)OCC(=O)Nc1ccccc1	none (no result: KCNQ1 block, KCNK9 block, Kir21 inh, KCNQ1 pot, hERG rescue)
Cc1c(C(=O)N(Cc2ccccc2)C(C)C)oc2ccc(S(=O)(=O)N3CCOCC3)cc12	none
CC(C)NC(=O)c1c(CSc2ccc(Cl)cc2)noc1C(=O)NCc1ccccc1	none | KCNK9 inh conf inactive | Kir21 sel inactive | KCNK9 uninduced inactive
CC1CN(S(=O)(=O)c2cccc(C(=O)N(CCc3ccccc3)Cc3ccccc3)c2)CC(C)O1 (configuration not stated)	none | KCNK9 inh conf inactive | Kir21 sel inactive | KCNK9 uninduced inactive
CCCCn1c(-c2csc(CCC)c2)n[nH]c1=S	none | KCNK9 inh conf inactive | Kir21 sel inactive | KCNK9 uninduced inactive
C(=N\N(Cc1ccccc1)c1ccccc1)/c1cccnc1	KCNK9 block -12 | KCNK9 inh conf 54% | Kir21 sel inactive | KCNK9 uninduced 26%
COc1ccc(CN2CCN(C3CCSCC3)CC2CCO)c(C)c1C (configuration not stated)	none
O=C(COC(=O)c1oc2ccccc2c1CSc1ccc(Cl)cc1)NC1CCCC1	KCNQ1 block 10, KCNK9 block -8.1 | KCNK9 inh conf 32% | Kir21 sel 36% | KCNK9 uninduced 50%
COCCn1c(-c2ccc(OC)cc2)cnc1SCC(=O)Nc1cc(C)on1	none
Cn1c(SCC(=O)Nc2cc(Cl)cc(Cl)c2)nnc1-c1ccc2nonc2c1	none
CCCN(CC(=O)Nc1ccccc1C)C(=O)c1ccc(N2CCCCCC2)c([N+](=O)[O-])c1	none
COCCSc1ccccc1C(=O)Nc1ccc(Br)cc1	KCNK9 block -13 | KCNK9 inh conf 44% | Kir21 sel inactive | KCNK9 uninduced 25%
CC(C)(C)OC(=O)[C@H](Cc1ccccc1)NC(=O)c1nc[nH]c1C(=O)N1CCc2ccccc2C1	none | KCNK9 inh conf inactive | Kir21 sel inactive | KCNK9 uninduced inactive
O=C1CCC(=O)N1Cc1c(Cl)cccc1Cl	none
O=C(NCc1ccc(F)cc1)c1ccc2c(c1)S(=O)(=O)c1ccccc1C2=O	none
O=C(N/N=C\c1ccc(Sc2ccccn2)o1)c1cccc(F)c1	none
S=C(NCc1ccccc1)Nc1ccc(Cl)cc1	none
COc1cccc(-c2ccc(C#N)c(OC(=O)c3c(Cl)cccc3Cl)n2)c1	KCNK9 block -10 | KCNK9 inh conf 38% | Kir21 sel inactive | KCNK9 uninduced 28%
O=C(NC(=S)Nc1ccccc1)c1ccc(-c2ccccc2)cc1	none
N/C(Cc1ccc([N+](=O)[O-])cc1)=N\OC(=O)COc1cccc2ccccc12	KCNK9 block -8.34 | KCNK9 inh conf inactive | Kir21 sel inactive | KCNK9 uninduced 37.0%
COc1ccc(/C=C/C(=O)c2ccccc2)cc1COc1ccccc1F	KCNK9 block -12, KCNK3 block -12 | KCNK9 inh conf 50% | Kir21 sel inactive | KCNK9 uninduced 32%
Cc1cc(NC(=O)/C=C/c2ccccc2Cl)n(-c2nc3ccccc3[nH]2)n1	KCNK9 block -9.1 | KCNK9 inh conf inactive | Kir21 sel inactive | KCNK9 uninduced 26%
CCOc1ccc(NC(=O)/C(=C\c2ccc(OC(C)=O)c(OC)c2)NC(C)=O)cc1	none
C/C(=N/OC(=O)C1CC12CCC2)c1ccc(Br)cc1 (configuration not stated)	none | KCNK9 inh conf inactive | Kir21 sel inactive | KCNK9 uninduced inactive
Cc1cc(C)cc(OCC(=O)O/N=C(\N)c2ccccc2Cl)c1	none | KCNK9 inh conf inactive | Kir21 sel inactive | KCNK9 uninduced inactive
O=C1/C(=C/c2cccc(F)c2)SC(=S)N1NS(=O)(=O)c1ccccc1	none | KCNK9 inh conf inactive | Kir21 sel inactive | KCNK9 uninduced inactive
CCOc1ccc(S(=O)(=O)NC(Cc2cnc[nH]2)C(=O)O)cc1 (configuration not stated)	none
O=C(Oc1cccnc1)c1ccco1	none
CCCCC(=O)N/N=C/c1ccc(N2CCOCC2)c([N+](=O)[O-])c1	none
O=C(NCc1ccccn1)c1ccc(CNS(=O)(=O)c2cccc(Cl)c2)cc1	none
COc1cc(C(=O)N/N=C/c2ccc(OC)c(CN3CCN(c4ccc(F)cc4)CC3)c2)ccc1O	none | KCNK9 inh conf inactive | Kir21 sel inactive | KCNK9 uninduced inactive
CC(=O)c1ccc(Oc2ccc(C(C)=O)cc2)cc1	none
O=C1NC(=O)C(CC(=O)N(Cc2cccs2)C2(C(=O)NC3CCCCC3)CCCCC2)N1 (configuration not stated)	none
Cc1ccc(C(C(=O)NC2CCCC2)N(Cc2ccc(F)cc2)C(=O)c2snc(C(N)=O)c2N)o1 (configuration not stated)	none
COc1cc(NC(=O)c2cc(OC)c(OC)c(OC)c2)c2ncccc2c1	none (no result: KCNQ1 block, KCNK9 block, Kir21 inh, KCNQ1 pot, hERG rescue)
